ChEMBL document CHEMBL1806437, “Design, synthesis and antileishmanial in vitro activity of new series of chalcones-like compounds: a molecular hybridization approach” (Bioorg Med Chem, 2011)

Experiments:
Leishmania amazonensis = test: Antileishmanial activity against Leishmania amazonensis MHOM/IFLA/BR/67/PH8 promastigotes after 72 hrs by cell counting using Neubauer chamber; type: functional, organism-based; conditions: MHOM/IFLA/BR/67/PH8, 72 h
Outline: (§1)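 Log-phase promastigotes seeded at 1 × 10⁶ parasites/mL in Schneider's Drosophila medium with 20% FBS, streptomycin and penicillin (100 U/mL), 26 °C, with or without a range of compound concentrations; Glucantime and amphotericin B as reference controls. At 72 h cells fixed in citric acid/NaCl/formalin isotonic solution and counted microscopically; IC50/72 h by probit regression.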

Leishmania chagasi = test: Antileishmanial activity against Leishmania chagasi MCAN/BR/99/JP15 promastigotes after 72 hrs by cell counting using Neubauer chamber; type: functional, organism-based; conditions: MCAN/BR/99/JP15, 72 h; outline: as §1

Structure (SMILES) | IC50 (Leishmania amazonensis) [µM] | IC50 (Leishmania chagasi) [µM]
C=C(CCC(=O)Oc1ccccc1C(=O)OC)C(=O)Oc1ccccc1C(=O)OC | 22.4 | 49.1
C=CC(=O)Oc1ccccc1C(=O)OC [METHYL SALICYLATE ACRYLIC ESTER] | 108 | 119
C=C(C(=O)Oc1ccccc1C(=O)OC)C(O)c1cccnc1 (configuration not stated) | 31.2 | 38.7
C=C(C(=O)Oc1ccccc1C(=O)OC)C(O)c1ccc([N+](=O)[O-])cc1 (configuration not stated) | 11.3 | 57.3
COC(=O)c1ccccc1O [METHYL SALICYLATE] | 228 | 261
C=C(C(=O)Oc1ccccc1C(=O)OC)C(O)c1cccc([N+](=O)[O-])c1 (configuration not stated) | 22.9 | 40.6
C=C(C(=O)Oc1ccccc1C(=O)OC)C(O)c1ccc(Br)cc1 (configuration not stated) | 22 | 43
C=C(C(=O)Oc1ccccc1C(=O)OC)C(O)c1ccncc1 (configuration not stated) | 23.8 | 33.4
C=C(C(=O)Oc1ccccc1C(=O)OC)C(O)c1ccccc1[N+](=O)[O-] (configuration not stated) | 7.65 | 10.1
C=C(C(=O)Oc1ccccc1C(=O)OC)C(O)c1ccc2ccccc2c1 (configuration not stated) | 9 | 41.4
C[C@@H]1[C@H](O)[C@@H](C)/C=C/C=C/C=C/C=C/C=C/C=C/C=C/[C@H](O[C@@H]2O[C@H](C)[C@@H](O)[C@H](N)[C@@H]2O)C[C@@H]2O[C@](O)(C[C@@H](O)C[C@@H](O)[C@H](O)CC[C@@H](O)C[C@@H](O)CC(=O)O[C@H]1C)C[C@H](O)[C@H]2C(=O)O [AMPHOTERICIN B] | 0.12 | 0.69
